According to PMC6077846 (ChemMedChem, 2018):
Entries after “also recorded” stand apart in the source; their conditions may differ.

What was measured:
[1] = Stability in aqueous sodium phosphate buffer; assay type: physicochemical; details: sodium phosphate buffer 0.15 M, pH 7.4
[2] = Tissue stability in rat brain homogenate; assay type: in vitro ADME; details: room temperature, 30 min
cPLA2α [3] = details: cPLA2α inhibition; ref [19] and [20]; cited from earlier work
Lipophilicity = assay type: physicochemical; details: 1-octanol/sodium phosphate buffer, pH 7.4
Summary of the method: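 The 11C-labelled test compound was partitioned between 1-octanol and 0.15 M sodium phosphate buffer, pH 7.4. The aqueous phase left after extraction was analysed by radio-HPLC on C18 with MeOH:H2O:Et3N (92.5:7.5:0.1) at 4.0 mL/min. The result was decay-corrected and corrected for radioligand instability in the buffer.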

[4] = Distribution into cellular blood elements, monkey blood; assay type: in vitro ADME; details: absence of autologous plasma
Summary of the method: (§1)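 Carbon-11 carboxyl-labelled test compound added to freshly drawn heparin-anticoagulated blood. Blood cells were tested with and without autologous plasma, and the fraction of radioactivity bound to cells was determined. Mean ± SD, n = 3.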

[5] = Distribution into cellular blood elements, rat blood; assay type: in vitro ADME; details: absence of autologous plasma
Summary of the method: as §1

P-gp/BCRP = assay: PET imaging in P-gp/BCRP dual knock-out mice; assay type: in vivo
Summary of the method: (§2)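 Mice under 1.5% isoflurane were given about 7.4 MBq of 11C-labelled test compound i.v. via a tail-vein catheter. Vehicle was ethanol/saline 1:9 with ascorbic acid and Tween. Dynamic microPET ran for 100 min and brain time-activity curves were plotted in SUV. Images were reconstructed by Fourier rebinning and 2D OSEM, with no attenuation or scatter correction.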

cPLA2α [6] = molecular target: T1, cPLA2α (Mus musculus, UniProt P47713); assay: PET imaging in wild type mice with self-block pretreatment; assay type: in vivo; details: blocking agent 2 mg/kg i.v. 30 min before radioligand
T1 sequence (P47713 1-748): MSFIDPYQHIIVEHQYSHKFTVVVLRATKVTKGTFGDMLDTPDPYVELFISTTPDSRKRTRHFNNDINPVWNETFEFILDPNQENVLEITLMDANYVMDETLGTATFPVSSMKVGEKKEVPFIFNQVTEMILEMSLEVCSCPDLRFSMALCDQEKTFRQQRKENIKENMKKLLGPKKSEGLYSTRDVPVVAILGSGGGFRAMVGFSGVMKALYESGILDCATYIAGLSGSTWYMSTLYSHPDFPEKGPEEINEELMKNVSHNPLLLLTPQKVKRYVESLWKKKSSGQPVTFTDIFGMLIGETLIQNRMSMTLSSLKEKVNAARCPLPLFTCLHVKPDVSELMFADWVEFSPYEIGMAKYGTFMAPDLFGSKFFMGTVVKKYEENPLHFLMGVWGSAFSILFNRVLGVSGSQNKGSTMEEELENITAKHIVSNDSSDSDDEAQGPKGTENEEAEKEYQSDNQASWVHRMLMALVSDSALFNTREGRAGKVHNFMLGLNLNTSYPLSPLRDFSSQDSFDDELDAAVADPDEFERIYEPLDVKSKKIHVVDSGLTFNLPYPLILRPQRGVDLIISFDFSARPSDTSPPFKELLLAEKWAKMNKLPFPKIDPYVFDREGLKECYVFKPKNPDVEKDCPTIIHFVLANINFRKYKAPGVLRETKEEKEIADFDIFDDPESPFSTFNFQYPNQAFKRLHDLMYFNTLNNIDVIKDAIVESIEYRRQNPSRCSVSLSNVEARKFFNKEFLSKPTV
Summary of the method: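 Wild-type mice under 1.5% isoflurane first received unlabelled blocking agent, 2 mg/kg i.v. via tail-vein catheter. Thirty minutes later they were given about 7.4 MBq of 11C-labelled test compound in ethanol/saline (1:9), ascorbic acid and Tween. MicroPET ran for 100 min. Brain time-activity curves were compared with baseline. Reconstruction used FORE/2D OSEM without attenuation or scatter correction.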

[7] = PET imaging in wild type mice, baseline radioactivity uptake; assay type: in vivo; details: i.v. injection
Summary of the method: as §2

SMILES	Stability in buffer [1] [%]	Stability in rat brain homogenate [2] [%]	IC50 (cPLA2α [3]) [nM]	logD (Lipophilicity)	Bound to blood cells [4]	Bound to blood cells [5]	Peak radioactivity in brain (P-gp/BCRP; P-gp/BCRP dual knock-out mice, i.v. injection) [SUV]	Efflux transporter (P-gp/BCRP) substrate status (P-gp/BCRP; wild type vs dual knock-out mice brain uptake)	Effect of pretreatment with non-radioactive ligand on brain time-activity curve (cPLA2α [6])	Peak radioactivity in brain [7] [SUV]
CC(=O)c1cn(CC(=O)COc2ccc(Oc3ccc(C(F)(F)F)cc3)cc2)c2ccc(C(=O)O)cc12 [[^11C]2, 3-acetyl-1-(2-oxo-3-(4-(4-(trifluoromethyl)-phenoxy)phenoxy)propyl)-1H-indole-5-carboxylic acid]	98.4±0.2	97.5	10	2.43 ± 0.01						
CC(C)C(=O)c1cn(CC(=O)COc2ccc(Oc3ccccc3)cc2)c2ccc(C(=O)O)cc12 [[^11C]1, 3-isobutyryl-1-(2-oxo-3-(4-phenoxyphenoxy)propyl)-1H-indole-5-carboxylic acid]			12	2.1 ± 0.01	More than 94%	More than 94%	0.5	not efflux transporters substrates; also recorded: not a brain P-gp or BRCP efflux transporter substrate	did not alter	0.4
CCCCCCCCc1ccc(OCC(=O)Cn2cc(-c3nc(C)no3)c3cc(C(=O)O)ccc32)cc1 [[^11C]4, 3-(3-methyl-1,2,4-oxadiazol-5-yl)-1-(3-(4-octylphenoxy)-2-oxopropyl)-1H-indole-5-carboxylic acid]	80.3±3.4	104		1.94 ± 0.15						
Cc1noc(-c2cn(CC(=O)COc3ccc(Oc4ccccc4)cc3)c3ccc(C(=O)O)cc23)n1 [[^11C]3, 3-(3-methyl-1,2,4-oxadiazol-5-yl)-1-(2-oxo-3-(4-phenoxyphenoxy)propyl)-1H-indole-5-carboxylic acid]	99.7±0.2		6.1	2.07 ± 0.02						
